Experimental data as given in PubChem BioAssay AID602155 (Broad Institute, 2011).
Calls of active or inactive are those of the source.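 The calls were made as follows: active = radiolabeled lipid uptake into receptor liposomes lowered versus untreated receptor liposomes, like the reference inhibitor; inactive = the rest.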

The compounds below were run against Scavenger receptor class B member 1 (Mus musculus) (UniProt Q61009) (assay: inhibitors of purified SR-BI lipid uptake, orthogonal assay for SR-BI HDL uptake inhibitor project, biochemical, reconstituted liposomes, [3H]CE-HDL, scintillation, dry powder (AID 602155)). Settings: SR-BI proteoliposomes, [3H]CE-HDL selective uptake, at 1 µM, stronger effect = lower value.
Sequence of Scavenger receptor class B member 1 (Mus musculus) (Q61009 whole entry, looked up): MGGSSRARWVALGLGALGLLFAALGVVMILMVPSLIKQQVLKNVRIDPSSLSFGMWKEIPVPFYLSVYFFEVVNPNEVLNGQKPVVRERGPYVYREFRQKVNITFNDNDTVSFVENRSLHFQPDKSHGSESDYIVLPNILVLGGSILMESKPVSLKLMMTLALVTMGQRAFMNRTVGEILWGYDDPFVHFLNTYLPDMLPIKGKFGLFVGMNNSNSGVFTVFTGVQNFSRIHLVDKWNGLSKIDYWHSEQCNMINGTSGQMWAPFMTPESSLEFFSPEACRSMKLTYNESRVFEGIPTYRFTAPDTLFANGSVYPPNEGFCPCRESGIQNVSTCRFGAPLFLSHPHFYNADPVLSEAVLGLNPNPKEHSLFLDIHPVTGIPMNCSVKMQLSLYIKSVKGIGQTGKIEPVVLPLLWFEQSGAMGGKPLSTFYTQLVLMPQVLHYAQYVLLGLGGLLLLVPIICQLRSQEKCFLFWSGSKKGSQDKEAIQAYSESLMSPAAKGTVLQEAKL
Procedure, shortened: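 System: murine SR-BI proteoliposomes. Probe or stimulus: [3H]CE-labeled HDL. Incubation: 60 min compound–liposome pre-incubation, then 4 h HDL at 37 °C. Evaluation: percent of control selective lipid uptake. Benchmarks: SR-BI liposomes in DMSO (100%) versus receptor-free liposomes (0%).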

lipid uptake | SMILES
46.9% | COc1ccc(-c2nnn(CC(=O)N(C3CCCCC3)C(C)C(=O)NC3CCCC3)n2)cc1OC (centres undefined)
128% (inactive) | O=C(Nc1ccccc1)c1ccccc1NS(=O)(=O)c1ccc(Cl)cc1
52.9% | CCOC(=O)N1CCC(NC(=O)c2ccc3c(c2)N(Cc2ccc(F)cc2)CCS3)CC1
63.1% | CCC(=O)N1CCc2cc(-c3csc(NC(=O)c4ccco4)n3)ccc21
